High-throughput results from PubChem.
CHRM4 PAM: CHRM4 positive allosteric modulation; CHO-K1 hM4/Gqi5, Fluo-8 calcium fluorescence, ACh EC20; 0% = ACh EC20, 100% = maximal ACh; activation, % at 3 µM; actives 0.4% (n = 360,000); AID 624126;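 active means activation above its plate's cutoff, the mean activation of sample wells plus 3 SD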
Target sequence (P08173 whole entry, looked up): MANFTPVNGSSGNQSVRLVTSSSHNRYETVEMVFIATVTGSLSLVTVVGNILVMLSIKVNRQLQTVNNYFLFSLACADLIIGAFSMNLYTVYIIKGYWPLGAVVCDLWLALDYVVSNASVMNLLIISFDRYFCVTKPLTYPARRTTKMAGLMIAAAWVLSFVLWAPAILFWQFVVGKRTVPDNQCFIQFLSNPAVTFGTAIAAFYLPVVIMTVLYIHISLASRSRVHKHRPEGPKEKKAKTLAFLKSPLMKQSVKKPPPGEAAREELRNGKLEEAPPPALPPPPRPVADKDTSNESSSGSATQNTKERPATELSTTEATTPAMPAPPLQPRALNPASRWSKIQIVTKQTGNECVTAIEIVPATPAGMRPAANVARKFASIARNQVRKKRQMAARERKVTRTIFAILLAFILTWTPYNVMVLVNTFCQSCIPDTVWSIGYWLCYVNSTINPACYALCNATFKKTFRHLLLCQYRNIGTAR
CHRM5 PAM: positive allosteric modulators of human muscarinic M5 receptor | activation, % at 3 µM | actives 0.3% (n = 360,000) | AID 624038 | CHO-K1 hM5, Fluo-8 calcium, ACh EC20 PAM; 0% = ACh EC20, 100% = ACh EC100 | P08912;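 active means activation above the run cutoff, the mean activation of all test compounds plus 3 SD, cut at about 18% in these data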
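System: CHO-K1 hM5 cells. Reagent: acetylcholine, EC20 level. Compound dosing: single dose, 3 µM nominal final test concentration. Timing: Post-acetylcholine fluorescence recording 140 s. Detection: Fluo-8 calcium fluorescence. Read-out: % activation, ACh-normalized. Benchmarks: ACh EC20 and EC100 wells. Repeats: singlicate, one well per test compound.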
CHRM4 agonist: CHRM4 agonism in calcium assay | CHO-K1 hM4/Gqi5, Fluo-8 calcium fluorescence; vehicle 0%, full acetylcholine response 100% | activation, % at 3 µM | AID 624127 | actives 0.14% (n = 360,000);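 active means activation above the run mean over all test wells plus 3 SD, cut at about 32% in these data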;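 further: peak over basal fluorescence ratio per well then scaled between controls; 0% = DMSO wells and 100% = acetylcholine at EC100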
CHRM5 antagonist: blocks acetylcholine activation of human M5 receptor; actives 0.59% (n = 360,000); AID 624040; CHO-hM5 cells, Fluo-8 calcium fluorescence, ACh EC80; inhibition, % at 3 µM; P08912;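 active means inhibition above a per-plate cutoff, the mean of that plate's test compounds plus 3 SD, cut at about 27% in these data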;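 further: 0% = acetylcholine EC80 with DMSO and 100% = DMSO without agonist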
CHRM4 antagonist: blocks acetylcholine activation of human M4 receptor; CHO-hM4 cells, ACh EC80, Fluo-8 calcium fluorescence; P08173; actives 0.73% (n = 360,000); inhibition, % at 3 µM;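 active means inhibition above its plate's cutoff, the mean inhibition of sample wells plus 3 SD, cut at about 27% in these data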;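 further: 0% = acetylcholine EC80 with DMSO and 100% = DMSO without agonist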
CHRM5 agonist: CHRM5 agonism in calcium assay. P08912. CHO-K1 hM5 cells, Fluo-8 calcium fluorescence; 0% DMSO wells, 100% maximal acetylcholine response. activation, % at 3 µM. actives 0.19% (n = 360,000);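 active means activation above the run's mean over test compounds plus 3 SD, cut at about 23% in these data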;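 further: signal is peak over basal fluorescence ratio across the kinetic read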
An asterisk follows results filed as active. The list is not random: actives were taken first. Their share in the collection is about 1.8%.

SMILES | CHRM4 PAM | CHRM5 PAM | CHRM4 agonist | CHRM5 antagonist | CHRM4 antagonist | CHRM5 agonist
CN(C)CCN(Cc1ccccc1)C(c1cc2ccccc2o1)c1nnnn1C(C)(C)C (stereo unspecified) | 0 | -3 | 6 | 3 | -5 | -1
COc1ccccc1CNC1CCCc2ccccc21 (stereo unspecified) | -14 | -9 | 1 | 17 | 30* | -7
CC1(C)CC(NC(=O)c2cc(S(=O)(=O)N3CCOCC3)ccc2Cl)CC(C)(C)N1 | 2 | 0 | 2 | 2 | 6 | 7
O=C(O)C1CCCCC1C(=O)NCCCn1ccnc1 (stereo unspecified) | -7 | -1 | 0 | 1 | 16 | -2
O=C(NCCNC(=O)c1ccc(Cl)cc1Cl)c1ccco1 | 16* | 6 | 1 | -11 | -16 | -2
COc1ccc(N2CCN(S(=O)(=O)c3c(C)nc4sccn4c3=O)CC2)cc1 | 8 | -2 | 2 | -1 | -18 | 1
COc1ccc(C2=NOC(C(=O)N3CCOCC3)C2)cc1OC (stereo unspecified) | 12 | -2 | 0 | -4 | -14 | -2
COc1ccc(-n2nnnc2C(c2cccs2)N2CCN(C/C=C/c3ccccc3)CC2)cc1 (stereo unspecified) | -14 | -23 | 0 | 47* | 15 | -7
CCOC(=O)c1c(N/C=C(\C#N)c2nc(-c3ccc(OC(C)=O)cc3)cs2)sc2c1CCC2 | 15 | 23* | 1 | -12 | 3 | 4
COc1ccccc1Nc1nc(-c2ccc3c(c2)NC(=O)CO3)cs1 | 0 | 2 | 12 | -2 | -3 | -1
O=C(O)C1c2ccccc2C(=O)N(Cc2ccc(F)cc2)C1c1ccncc1 (stereo unspecified) | -2 | 27* | 0 | -22 | -1 | 6
Cc1ccc(S(=O)(=O)N2C[C@H]3[C@H]4C(=O)N(c5ccccc5)C(=O)[C@H]4C[C@H](OC(=O)NC4CCCC4)[C@@]3(O)C2)cc1 | -7 | -3 | 0 | -13 | 4 | 2
Cc1cccc2c1N(CCOc1ccc(C(C)(C)C)cc1)C(=O)C2=O | -11 | -12 | -3 | 12 | 6 | 27*
Cc1ccccc1-n1c(Cn2c(=O)sc3ccccc32)nnc1SCC(=O)Nc1nccs1 | 4 | 2 | 2 | -3 | -5 | 2
COc1ccccc1NC(=O)COC(=O)C1=NN(c2ccccc2)C(=O)CC1 | 16 | 19* | 1 | -3 | -1 | 3
O=C(CNc1cccc(S(=O)(=O)N2CCCC2)c1)Nc1ccc(F)c(F)c1 | 20* | -10 | 14 | 10 | -17 | 6
CC(CCCN(C)C)C(Cc1ccccc1)c1ccccc1 (stereo unspecified) | -17 | -35 | 10 | 31* | 29* | -18
Cc1ccc(S(=O)(=O)NNC(=O)CC#N)cc1 | 15 | 21* | 1 | -15 | -6 | 0
CC(C)(C)N(Cc1ccccc1)C(=O)c1cc2ccccc2o1 | -13 | -15 | -2 | 7 | 18 | -18
CC(O)(C#CCN1CCOCC1)c1ccccc1 (stereo unspecified) | -2 | 0 | 0 | 8 | 6 | -2
Cc1ccc(S(=O)(=O)Nc2cccc3cccnc23)cc1 | -5 | -5 | 3 | 18 | 32* | -3
CCn1cc(C(=O)NCCOC)c(=O)c2ccc(C)nc21 | -2 | -16 | 0 | 0 | 0 | -4
O=C(Oc1ccc(N2C(=O)C3C4CCC(C4)C3C2=O)cc1)c1ccco1 (stereo unspecified) | 1 | -4 | 2 | 13 | 1 | -4
CC1(C(=O)Nc2ccc3c(c2)OCO3)CCN1Cc1csc2ccccc12 (stereo unspecified) | -12 | -20 | 3 | 13 | 11 | -3
C[C@H](CO)N1C[C@H](C)[C@@H](CN(C)Cc2ccc(Oc3ccccc3)cc2)Oc2c(NC(=O)C3CC3)cccc2C1=O | -8 | -8 | 11 | 0 | 38* | -2
SMILES | CHRM4 PAM | CHRM5 PAM | CHRM4 agonist | CHRM5 antagonist | CHRM4 antagonist | CHRM5 agonist
C[C@@H]1CN([C@@H](C)CO)C(=O)c2cc(Br)cnc2O[C@@H]1CN(C)Cc1cncnc1 | 3 | 4 | 0 | 1 | -4 | 3
COc1ccc(-c2csc3ncnc(N4CCN(c5ccccc5[N+](=O)[O-])CC4)c23)cc1 | 1 | 1 | 1 | -19 | -5 | -3
Cc1c(NS(=O)(=O)c2cccc(C(=O)N3CCC(C(N)=O)CC3)c2)c(=O)n(-c2ccccc2)n1C | 32* | 8 | 0 | -3 | -12 | 0
O=C(NC(=S)Nc1ccccc1N1CCCCC1)c1ccccc1 | 18* | 19* | 3 | -9 | 6 | 8
CCCCc1nnc(NC(=O)C23CC4CC(CC(NC(C)=O)(C4)C2)C3)s1 | -4 | -11 | 1 | 33* | 11 | -3
Cc1csc(C(=O)O)c1NC(=O)c1ccc(F)cc1 | 0 | -3 | 1 | 12 | -13 | -2
Cn1c(CNC(=O)c2ccco2)nnc1SCCOc1ccccc1 | -6 | 2 | 2 | 11 | 11 | 1
Cc1ccc(C(c2sc3nc(C)nn3c2O)N2CCN(c3ccccc3F)CC2)cc1 (stereo unspecified) | 5 | 19* | 0 | -1 | 7 | -9
NS(=O)(=O)c1ccc(CCNC(=O)c2ccc3c(=O)n4c(nc3c2)CCCCC4)cc1 | 4 | 5 | 0 | -2 | 3 | 1
O=C1N/C(=N/c2ccccn2)SC1Cc1ccccc1 (stereo unspecified) | 7 | -1 | 0 | 1 | -2 | 3
O=C(CC(=O)c1cc(Cl)ccc1O)c1ccccc1 | 5 | 0 | 0 | 1 | -8 | 1
COc1ccc(OC)c(/C=N/NC(=O)C(=O)N2CCCC2)c1 | 22* | 2 | -1 | 6 | -16 | 2
CCN(CC)CCN1c2ccccc2Sc2ccc3ccccc3c21 | -15 | -21 | 4 | 80* | 20 | -7
OC(c1ccccc1)(c1ccccc1)C1CCN(CCCOc2ccc(F)cc2)CC1 | -16 | -24 | 18 | 55* | 65* | -4
COc1ccc(CNC(=O)[C@@H]2CC=C[C@@H]3CCN(Cc4ccc(Cl)c(Cl)c4)C(=O)[C@@H]32)cc1 | 10 | -4 | 5 | 9 | -6 | 1
Cc1ccccc1-c1nc(CS(=O)CC(=O)NCc2ccc3c(c2)OCO3)c(C)o1 (stereo unspecified) | -1 | -11 | 6 | 26 | 2 | -5
O=C(CNC(=O)c1ccc(F)cc1)N/N=C/c1cn[nH]c1-c1ccccc1 | 11 | 1 | 1 | -9 | 2 | -1
CN1CCCCC1CCN1c2ccccc2Sc2ccc(S(C)=O)cc21 (stereo unspecified) | -18 | -18 | 1 | 98* | 88* | -2
N#CCCN(C(=O)CN1CCN(S(=O)(=O)c2ccc3c(c2)OCCO3)CC1)c1ccc(F)cc1 | 15 | 3 | 1 | 11 | -12 | -5
COc1ccccc1NC(=O)CN1C(=O)COc2ccc(C)cc21 | -2 | 0 | 5 | -2 | -2 | 7
